Test results as given in ChEMBL document CHEMBL5247575 (J Med Chem, 2018).
In brackets after ≈: the same amount, converted by molar mass.

Tests used:
Format in all cases: functional
Pseudomonas aeruginosa [1] = experiment: Antibacterial activity against Pseudomonas aeruginosa 839 by broth microdilution method
Escherichia coli [2] = experiment: Synergistic antibacterial activity against Escherichia coli DH10B assessed as cefepime MIC at 4 ug/ml by broth microdilution method; settings: dose 4 µg/ml
Escherichia coli [3] = experiment: Synergistic antibacterial activity against Escherichia coli DH10B transfected with pBR322-catI-KPC-2 assessed as cefepime MIC at 4 ug/ml by broth microdilution method; settings: dose 4 µg/ml
Procedure, shortened: (§1)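 Broth microdilution per CLSI guidelines, using custom frozen panels. […] Each partner drug was also tested alone. MICs were run in triplicate and the modal value is reported.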

Escherichia coli [4] = experiment: Synergistic antibacterial activity against Escherichia coli DH10B transfected with pBC SK (-) KPC-2 assessed as cefepime MIC at 4 ug/ml by broth microdilution method; settings: dose 4 µg/ml
Escherichia coli [5] = experiment: Synergistic antibacterial activity against Escherichia coli DH10B transfected with pBC SK (-) PDC-3 assessed as cefepime MIC at 4 ug/ml by broth microdilution method; settings: dose 4 µg/ml; procedure, shortened: as §1
Acinetobacter baumannii [6] = experiment: Synergistic antibacterial activity against ADC deleted Acinetobacter baumannii transfected with pWH1266 OXA-23 assessed as cefepime MIC at 4 ug/ml by broth microdilution method; settings: dose 4 µg/ml
Klebsiella pneumoniae [7] = experiment: Synergistic antibacterial activity against Klebsiella pneumoniae 729/1679 producing KPC-3 assessed as cefepime MIC at 4 ug/ml by broth microdilution method; settings: dose 4 µg/ml; procedure, shortened: as §1
Klebsiella pneumoniae [8] = experiment: Synergistic antibacterial activity against Klebsiella pneumoniae 977/1916 producing KPC-3 assessed as cefepime MIC at 4 ug/ml by broth microdilution method; settings: dose 4 µg/ml
Klebsiella pneumoniae [9] = experiment: Synergistic antibacterial activity against Klebsiella pneumoniae CAV 1636 producing OXA-181 assessed as cefepime MIC at 4 ug/ml by broth microdilution method; settings: dose 4 µg/ml
Klebsiella pneumoniae [10] = experiment: Synergistic antibacterial activity against Klebsiella pneumoniae NY BS producing OXA-232 assessed as cefepime MIC at 4 ug/ml by broth microdilution method; settings: dose 4 µg/ml
Pseudomonas aeruginosa [11] = experiment: Synergistic antibacterial activity against Pseudomonas aeruginosa 795 assessed as cefepime MIC at 4 ug/ml by broth microdilution method; settings: dose 4 µg/ml
Pseudomonas aeruginosa [12] = experiment: Synergistic antibacterial activity against Pseudomonas aeruginosa 839 assessed as cefepime MIC at 4 ug/ml by broth microdilution method; settings: dose 4 µg/ml
Acinetobacter baumannii [13] = experiment: Synergistic antibacterial activity against Acinetobacter baumannii PR448 producing OXA-23 assessed as cefepime MIC at 4 ug/ml by broth microdilution method; settings: dose 4 µg/ml
Acinetobacter baumannii [14] = experiment: Synergistic antibacterial activity against ADC deleted Acinetobacter baumannii transfected with pWH1266 OXA-23 assessed as cefepime MIC at 8 ug/ml by broth microdilution method; settings: dose 8 µg/ml
Klebsiella pneumoniae [15] = experiment: Synergistic antibacterial activity against Klebsiella pneumoniae 729/1679 producing KPC-3 assessed as cefepime MIC at 8 ug/ml by broth microdilution method; settings: dose 8 µg/ml; procedure, shortened: as §1
Klebsiella pneumoniae [16] = experiment: Synergistic antibacterial activity against Klebsiella pneumoniae 776/1742 producing KPC-2 assessed as cefepime MIC at 8 ug/ml by broth microdilution method; settings: dose 8 µg/ml
Klebsiella pneumoniae [17] = experiment: Synergistic antibacterial activity against Klebsiella pneumoniae 1108/1989 producing KPC-3 assessed as cefepime MIC at 8 ug/ml by broth microdilution method; settings: dose 8 µg/ml; procedure, shortened: as §1
Klebsiella pneumoniae [18] = experiment: Synergistic antibacterial activity against Klebsiella pneumoniae CAV 1636 producing OXA-181 assessed as cefepime MIC at 8 ug/ml by broth microdilution method; settings: dose 8 µg/ml
Acinetobacter baumannii [19] = experiment: Synergistic antibacterial activity against Acinetobacter baumannii PR323 producing OXA-24/40 assessed as cefepime MIC at 8 ug/ml by broth microdilution method; settings: dose 8 µg/ml
Acinetobacter baumannii [20] = experiment: Synergistic antibacterial activity against Acinetobacter baumannii PR474 producing OXA-23/24/40 assessed as cefepime MIC at 8 ug/ml by broth microdilution method; settings: dose 8 µg/ml
Escherichia coli [21] = experiment: Synergistic antibacterial activity against Escherichia coli DH10B assessed as meropenem MIC at 4 ug/ml by broth microdilution method; settings: dose 4 µg/ml
Klebsiella pneumoniae [22] = experiment: Synergistic antibacterial activity against Klebsiella pneumoniae 1084/1957 producing KPC-3 assessed as meropenem MIC at 4 ug/ml by broth microdilution method; settings: dose 4 µg/ml; procedure, shortened: as §1
Klebsiella pneumoniae [23] = experiment: Synergistic antibacterial activity against Klebsiella pneumoniae 972/1910 producing KPC-3 assessed as meropenem MIC at 4 ug/ml by broth microdilution method; settings: dose 4 µg/ml
Klebsiella pneumoniae [24] = experiment: Synergistic antibacterial activity against Klebsiella pneumoniae CAV 1543 producing OXA-48 assessed as meropenem MIC at 4 ug/ml by broth microdilution method; settings: dose 4 µg/ml
Klebsiella pneumoniae [25] = experiment: Synergistic antibacterial activity against Klebsiella pneumoniae jefferson 1775 producing OXA-48 assessed as meropenem MIC at 4 ug/ml by broth microdilution method; settings: dose 4 µg/ml
Acinetobacter baumannii [26] = experiment: Synergistic antibacterial activity against Acinetobacter baumannii PR323 producing OXA-24/40 assessed as meropenem MIC at 4 ug/ml by broth microdilution method; settings: dose 4 µg/ml
Acinetobacter baumannii [27] = experiment: Synergistic antibacterial activity against Acinetobacter baumannii PR420 producing OXA-23/24/40 assessed as meropenem MIC at 4 ug/ml by broth microdilution method; settings: dose 4 µg/ml
Acinetobacter baumannii [28] = experiment: Synergistic antibacterial activity against Acinetobacter baumannii PR474 producing OXA-23/24/40 assessed as meropenem MIC at 4 ug/ml by broth microdilution method; settings: dose 4 µg/ml
Escherichia coli [29] = experiment: Synergistic antibacterial activity against Escherichia coli DH10B transfected with pBC SK (-) KPC-2 assessed as meropenem MIC at 8 ug/ml by broth microdilution method; settings: dose 8 µg/ml
Acinetobacter baumannii [30] = experiment: Synergistic antibacterial activity against ADC deleted Acinetobacter baumannii assessed as meropenem MIC at 8 ug/ml by broth microdilution method; settings: dose 8 µg/ml
Klebsiella pneumoniae [31] = experiment: Synergistic antibacterial activity against Klebsiella pneumoniae 660/1568 producing KPC-3 assessed as meropenem MIC at 8 ug/ml by broth microdilution method; settings: dose 8 µg/ml; procedure, shortened: as §1
Klebsiella pneumoniae [32] = experiment: Synergistic antibacterial activity against Klebsiella pneumoniae 935/1884 producing KPC-3 assessed as meropenem MIC at 8 ug/ml by broth microdilution method; settings: dose 8 µg/ml
Klebsiella pneumoniae [33] = experiment: Synergistic antibacterial activity against Klebsiella pneumoniae 1108/1989 producing KPC-3 assessed as meropenem MIC at 8 ug/ml by broth microdilution method; settings: dose 8 µg/ml; procedure, shortened: as §1
Klebsiella pneumoniae [34] = experiment: Synergistic antibacterial activity against Klebsiella pneumoniae 1398/2291 producing KPC-3 assessed as meropenem MIC at 8 ug/ml by broth microdilution method; settings: dose 8 µg/ml; procedure, shortened: as §1
Klebsiella pneumoniae [35] = experiment: Synergistic antibacterial activity against Klebsiella pneumoniae 1354/2241 producing KPC-3 assessed as meropenem MIC at 8 ug/ml by broth microdilution method; settings: dose 8 µg/ml; procedure, shortened: as §1
Pseudomonas aeruginosa [36] = experiment: Synergistic antibacterial activity against Pseudomonas aeruginosa 776 assessed as meropenem MIC at 8 ug/ml by broth microdilution method; settings: dose 8 µg/ml
Pseudomonas aeruginosa [37] = experiment: Synergistic antibacterial activity against Pseudomonas aeruginosa 795 assessed as meropenem MIC at 8 ug/ml by broth microdilution method; settings: dose 8 µg/ml
Acinetobacter baumannii [38] = experiment: Synergistic antibacterial activity against Acinetobacter baumannii PR319 producing OXA-23/24/40 assessed as cefepime MIC at 4 ug/ml by broth microdilution method; settings: dose 4 µg/ml

`O=C(NNC(=O)[C@@H]1CC[C@@H]2CN1C(=O)N2OS(=O)(=O)O)[C@@H]1CCNC1` gave an MIC (Pseudomonas aeruginosa [1]) of 4 µg/mL (≈ 10.6 µM), an MIC (Escherichia coli [2]) of no more than 0.12 µg/mL and an MIC (Escherichia coli [3]) of no more than 0.12 µg/mL. It also gave an MIC (Escherichia coli [4]) of no more than 0.12 µg/mL, an MIC (Escherichia coli [5]) of no more than 0.12 µg/mL and an MIC (Acinetobacter baumannii [6]) of 16 µg/mL. For the same compound, the MIC (Klebsiella pneumoniae [7]) was no more than 0.12 µg/mL, the MIC (Klebsiella pneumoniae [8]) was no more than 0.12 µg/mL and the MIC (Klebsiella pneumoniae [9]) was no more than 0.12 µg/mL. The MIC (Klebsiella pneumoniae [10]) was no more than 0.12 µg/mL, the MIC (Pseudomonas aeruginosa [11]) was 0.5 µg/mL and the MIC (Pseudomonas aeruginosa [12]) was no more than 0.12 µg/mL. For the same compound, the MIC (Acinetobacter baumannii [13]) was 4 µg/mL, the MIC (Acinetobacter baumannii [14]) was 16 µg/mL and the MIC (Klebsiella pneumoniae [15]) was no more than 0.12 µg/mL. The MIC (Klebsiella pneumoniae [16]) was no more than 0.12 µg/mL, the MIC (Klebsiella pneumoniae [17]) was no more than 0.12 µg/mL and the MIC (Klebsiella pneumoniae [18]) was no more than 0.12 µg/mL. The MIC (Acinetobacter baumannii [19]) was 8 µg/mL, the MIC (Acinetobacter baumannii [20]) was 8 µg/mL and the MIC (Escherichia coli [21]) was no more than 0.12 µg/mL. It also gave an MIC (Klebsiella pneumoniae [22]) of no more than 0.12 µg/mL, an MIC (Klebsiella pneumoniae [23]) of no more than 0.12 µg/mL and an MIC (Klebsiella pneumoniae [24]) of no more than 0.12 µg/mL. It also gave an MIC (Klebsiella pneumoniae [25]) of no more than 0.12 µg/mL, an MIC (Acinetobacter baumannii [26]) greater than 16 µg/mL and an MIC (Acinetobacter baumannii [27]) greater than 16 µg/mL. It also gave an MIC (Acinetobacter baumannii [28]) greater than 16 µg/mL, an MIC (Escherichia coli [29]) of no more than 0.12 µg/mL and an MIC (Acinetobacter baumannii [30]) of no more than 0.12 µg/mL. It also gave an MIC (Klebsiella pneumoniae [31]) of no more than 0.12 µg/mL, an MIC (Klebsiella pneumoniae [32]) of no more than 0.12 µg/mL and an MIC (Klebsiella pneumoniae [33]) of no more than 0.12 µg/mL. The MIC (Klebsiella pneumoniae [34]) was no more than 0.12 µg/mL, the MIC (Klebsiella pneumoniae [35]) was no more than 0.12 µg/mL and the MIC (Pseudomonas aeruginosa [36]) was 16 µg/mL. For the same compound, the MIC (Pseudomonas aeruginosa [37]) was no more than 0.12 µg/mL.

`O=C(NNC(=O)[C@@H]1CC[C@@H]2CN1C(=O)N2OS(=O)(=O)O)[C@@H]1CCCNC1` [ZIDEBACTAM] gave an MIC (Pseudomonas aeruginosa [1]) of 8 µg/mL (≈ 20.4 µM), an MIC (Escherichia coli [2]) of no more than 0.12 µg/mL and an MIC (Escherichia coli [3]) of no more than 0.12 µg/mL. For the same compound, the MIC (Escherichia coli [4]) was no more than 0.12 µg/mL, the MIC (Escherichia coli [5]) was no more than 0.12 µg/mL and the MIC (Acinetobacter baumannii [6]) was 16 µg/mL. The MIC (Klebsiella pneumoniae [7]) was no more than 0.12 µg/mL, the MIC (Klebsiella pneumoniae [8]) was no more than 0.12 µg/mL and the MIC (Klebsiella pneumoniae [9]) was no more than 0.12 µg/mL. The MIC (Klebsiella pneumoniae [10]) was no more than 0.12 µg/mL, the MIC (Pseudomonas aeruginosa [11]) was 16 µg/mL and the MIC (Pseudomonas aeruginosa [12]) was 2 µg/mL. For the same compound, the MIC (Acinetobacter baumannii [38]) was greater than 16 µg/mL, the MIC (Acinetobacter baumannii [13]) was 4 µg/mL and the MIC (Acinetobacter baumannii [14]) was 16 µg/mL. For the same compound, the MIC (Klebsiella pneumoniae [15]) was no more than 0.12 µg/mL, the MIC (Klebsiella pneumoniae [16]) was no more than 0.12 µg/mL and the MIC (Klebsiella pneumoniae [17]) was no more than 0.12 µg/mL. For the same compound, the MIC (Klebsiella pneumoniae [18]) was no more than 0.12 µg/mL, the MIC (Acinetobacter baumannii [19]) was 4 µg/mL and the MIC (Acinetobacter baumannii [20]) was 8 µg/mL. For the same compound, the MIC (Escherichia coli [21]) was no more than 0.12 µg/mL, the MIC (Klebsiella pneumoniae [22]) was no more than 0.12 µg/mL and the MIC (Klebsiella pneumoniae [23]) was no more than 0.12 µg/mL. The MIC (Klebsiella pneumoniae [24]) was no more than 0.12 µg/mL, the MIC (Klebsiella pneumoniae [25]) was no more than 0.12 µg/mL and the MIC (Acinetobacter baumannii [26]) was greater than 16 µg/mL. For the same compound, the MIC (Acinetobacter baumannii [27]) was greater than 16 µg/mL, the MIC (Acinetobacter baumannii [28]) was greater than 16 µg/mL and the MIC (Escherichia coli [29]) was no more than 0.12 µg/mL. The MIC (Acinetobacter baumannii [30]) was no more than 0.12 µg/mL, the MIC (Klebsiella pneumoniae [31]) was no more than 0.12 µg/mL and the MIC (Klebsiella pneumoniae [32]) was no more than 0.12 µg/mL. It also gave an MIC (Klebsiella pneumoniae [33]) of no more than 0.12 µg/mL, an MIC (Klebsiella pneumoniae [34]) of no more than 0.12 µg/mL and an MIC (Klebsiella pneumoniae [35]) of no more than 0.12 µg/mL. For the same compound, the MIC (Pseudomonas aeruginosa [36]) was 16 µg/mL and the MIC (Pseudomonas aeruginosa [37]) was 4 µg/mL.
